Here are results for 4 compounds from ChEMBL document CHEMBL4007410, “Fluorinated Chaperone-β-Cyclodextrin Formulations for β-Glucocerebrosidase Activity Enhancement in Neuronopathic Gaucher Disease” (J Med Chem, 2017).

SMILES strings stand for the structures. Calls of active or inactive are those of the source. No cut-off for these calls is given here.

The target in assay [1] is T1, Lysosomal alpha-mannosidase (Homo sapiens) (UniProt O00754).
T1 sequence (whole entry): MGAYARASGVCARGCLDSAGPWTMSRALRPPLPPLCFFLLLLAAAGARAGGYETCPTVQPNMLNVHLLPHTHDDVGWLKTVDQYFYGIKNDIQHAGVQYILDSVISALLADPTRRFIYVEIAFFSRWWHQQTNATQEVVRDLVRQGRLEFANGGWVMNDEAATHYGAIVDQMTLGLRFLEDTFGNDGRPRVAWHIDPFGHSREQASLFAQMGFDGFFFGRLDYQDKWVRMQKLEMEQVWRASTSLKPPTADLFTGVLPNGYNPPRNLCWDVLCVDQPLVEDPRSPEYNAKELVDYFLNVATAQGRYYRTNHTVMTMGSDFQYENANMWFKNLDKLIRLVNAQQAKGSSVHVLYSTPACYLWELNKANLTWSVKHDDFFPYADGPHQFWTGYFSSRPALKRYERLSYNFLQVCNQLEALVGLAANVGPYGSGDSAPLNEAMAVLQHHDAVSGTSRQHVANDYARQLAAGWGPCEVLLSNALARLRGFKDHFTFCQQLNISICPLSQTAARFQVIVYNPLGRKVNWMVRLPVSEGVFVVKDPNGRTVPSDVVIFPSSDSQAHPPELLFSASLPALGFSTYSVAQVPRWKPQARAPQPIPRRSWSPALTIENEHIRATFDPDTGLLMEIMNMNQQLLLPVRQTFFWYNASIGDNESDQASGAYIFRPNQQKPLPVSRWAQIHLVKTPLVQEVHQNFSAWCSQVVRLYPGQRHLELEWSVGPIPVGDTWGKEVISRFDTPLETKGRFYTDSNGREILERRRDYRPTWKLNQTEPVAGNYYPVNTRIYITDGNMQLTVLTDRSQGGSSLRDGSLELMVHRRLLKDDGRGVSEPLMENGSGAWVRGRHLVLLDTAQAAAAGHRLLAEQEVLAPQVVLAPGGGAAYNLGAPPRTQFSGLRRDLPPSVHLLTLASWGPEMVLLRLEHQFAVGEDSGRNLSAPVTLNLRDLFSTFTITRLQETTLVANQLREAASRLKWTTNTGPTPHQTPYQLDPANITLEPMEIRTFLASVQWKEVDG
As to the kind of experiment: Inhibition of human lysosomal alpha-mannosidase assessed as formation of 4-methylumbelliferone from 4-methylumbelliferyl alpha-D-glucopyranoside up to 200 uM by luminescence spectrophotometry. The gist of the method: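 Cells were scraped into ice-cold water (10⁶ cells/mL), sonicated and centrifuged, and protein was quantified. Lysate in 0.1% Triton X-100 was incubated at 37 °C with the matching 4-MU-conjugated glycoside in 0.1 M citrate, pH 4.5, with increasing chaperone or βCD-complex concentrations up to 200 μM. Reactions were stopped with glycine-NaOH, pH 10.7, and read at ex 340/em 460 nm.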

The next assay has as its system Saccharomyces cerevisiae. Kind of assay: Inhibition of yeast alpha-glucosidase at 2 mM using beta-D-glycopyranoside after 10 to 30 mins in presence of beta-cyclodextrin by spectrophotometry. The gist of the method:
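Commercial glycosidases were assayed with o-nitrophenyl (E. coli β-galactosidase) or p-nitrophenyl glycoside substrate near KM. Buffer was phosphate, or phosphate-citrate for mannosidases and amyloglucosidase, at each enzyme's optimal pH. Enzyme was added last. Incubation ran 10-30 min at 37 °C (55 °C for amyloglucosidase), then was quenched with 1 M Na2CO3 and read at A405. Free compounds were tested up to 1 mM; 1:1 βCD complexes up to 2 mM.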

The nature of assay [2]: Competitive inhibition of bovine liver beta-glucosidase assessed as formation of 4-methylumbelliferone from 4-methylumbelliferyl […] by Lineweaver-Burk Plot analysis. More on the design: species or system Bos taurus.
The species named for the next assay is Homo sapiens. As to the kind of experiment: Chaperone activity assessed as enhancement of GCase N370S/84GG mutant enzyme in fibroblasts derived from type 1 gaucher disease patient […] prior to addition of 4-methylumbelliferyl beta-D-glucopyranoside as substrate in presence of beta-cyclodextrin by luminescence spectrophotometry relative to control.
Assay [3] can be described thus: Critical micellar concentration of the compound measured after 1 hr by pyrene fluorescence excitation spectral analysis. In a few lines: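 Pyrene fluorescence method: pyrene at 0.6 μM final in water, iminosugar from 1180 to 4.3·10⁻³ μM, equilibrated 1 h at 37 °C. Emission was read at 375 nm. The I339/I335 excitation intensity ratio tracked the band shift, giving the CMC.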

Assay [4] has as its target T2, Lysosomal acid glucosylceramidase (Homo sapiens, UniProt P04062).
T2 sequence (P04062 whole entry): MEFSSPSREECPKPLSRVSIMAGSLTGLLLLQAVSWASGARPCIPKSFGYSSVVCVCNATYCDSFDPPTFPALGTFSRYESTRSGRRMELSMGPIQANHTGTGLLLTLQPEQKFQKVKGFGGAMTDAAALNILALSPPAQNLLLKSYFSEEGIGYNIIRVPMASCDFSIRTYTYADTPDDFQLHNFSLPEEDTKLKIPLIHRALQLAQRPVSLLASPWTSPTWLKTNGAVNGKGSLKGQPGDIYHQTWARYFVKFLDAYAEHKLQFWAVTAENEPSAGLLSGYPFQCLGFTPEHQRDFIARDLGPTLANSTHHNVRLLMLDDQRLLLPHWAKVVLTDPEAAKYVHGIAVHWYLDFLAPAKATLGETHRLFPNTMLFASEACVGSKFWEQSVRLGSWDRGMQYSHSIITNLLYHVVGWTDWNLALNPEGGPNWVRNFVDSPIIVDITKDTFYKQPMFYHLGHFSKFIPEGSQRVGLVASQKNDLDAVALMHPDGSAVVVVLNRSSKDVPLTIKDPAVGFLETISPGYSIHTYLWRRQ
Kind of assay: Inhibition of human GCase assessed as formation of 4-methylumbelliferone from […] at pH 7 in presence of beta-cyclodextrin by luminescence spectrophotometry.

In assay [5] the target is T2, Lysosomal acid glucosylceramidase. As to the kind of experiment: Inhibition of human GCase assessed as formation of 4-methylumbelliferone from […] at pH 5 by luminescence spectrophotometry.

Take `O=C(CCC(F)(F)C(F)(F)C(F)(F)C(F)(F)C(F)(F)C(F)(F)F)NCCCCCCCCCNC(=S)N1[C@@H]2CO[C@H]1[C@H](O)[C@@H](O)[C@@H]2O`: the inhibition entry (in assay [1]; in the assay with Saccharomyces cerevisiae) was “inactive” throughout. In addition, the Ki in assay [2] came out at 330 nM; in assay [4], 600 nM; in assay [5], 32600 nM. The fold change (FC) in the assay filed under Homo sapiens was in the range of 1.5 to 1.7. The same compound displayed a CMC in assay [3] of 15 µM.
`O=C(CCC(F)(F)C(F)(F)C(F)(F)C(F)(F)C(F)(F)C(F)(F)F)NCCCCNC(=S)N1[C@@H]2CO[C@H]1[C@H](O)[C@@H](O)[C@@H]2O`: the inhibition result (in assay [1]; in the assay on Saccharomyces cerevisiae) was “inactive” in each case. In addition, the results for the Ki in assay [2], in assay [4] and in assay [5] were 1100 nM, 90 nM and 90000 nM, respectively. Further, the CMC in assay [3] stood at 31.6 µM.
Take `O=C(CCC(F)(F)C(F)(F)C(F)(F)C(F)(F)F)NCCCCCCCCCNC(=S)N1[C@@H]2CO[C@H]1[C@H](O)[C@@H](O)[C@@H]2O`: the inhibition entry (in assay [1]; in the assay on Saccharomyces cerevisiae) was “inactive” each time. The values for the Ki in assay [2], in assay [4] and in assay [5] were 340 nM, 900 nM and 80000 nM, respectively. Besides, the fold change (FC) in the assay filed under Homo sapiens was 1.5 to 1.7. In assay [3], the CMC was 37.5 µM.
For the compound `O=C(CCC(F)(F)C(F)(F)C(F)(F)C(F)(F)F)NCCCCNC(=S)N1[C@@H]2CO[C@H]1[C@H](O)[C@@H](O)[C@@H]2O`, the inhibition entry (in assay [1]; with Saccharomyces cerevisiae) was “inactive” throughout. For the same compound, the results for the Ki in assay [2], in assay [4] and in assay [5] were 6400 nM, 300 nM and 20800 nM, respectively. Moreover, the fold change (FC) in the assay listed under Homo sapiens is 1.5 to 1.7. This compound returned a CMC in assay [3] of 393 µM.

The term Ki denotes a dissociation constant, usually derived from enzyme kinetics or from competition with a known ligand.
